Measured values collected from several papers.
Target: Dual specificity mitogen-activated protein kinase kinase 7 (MAP2K7, Homo sapiens, UniProt O14733)
Sequence (O14733 1-419, as in one of the studies): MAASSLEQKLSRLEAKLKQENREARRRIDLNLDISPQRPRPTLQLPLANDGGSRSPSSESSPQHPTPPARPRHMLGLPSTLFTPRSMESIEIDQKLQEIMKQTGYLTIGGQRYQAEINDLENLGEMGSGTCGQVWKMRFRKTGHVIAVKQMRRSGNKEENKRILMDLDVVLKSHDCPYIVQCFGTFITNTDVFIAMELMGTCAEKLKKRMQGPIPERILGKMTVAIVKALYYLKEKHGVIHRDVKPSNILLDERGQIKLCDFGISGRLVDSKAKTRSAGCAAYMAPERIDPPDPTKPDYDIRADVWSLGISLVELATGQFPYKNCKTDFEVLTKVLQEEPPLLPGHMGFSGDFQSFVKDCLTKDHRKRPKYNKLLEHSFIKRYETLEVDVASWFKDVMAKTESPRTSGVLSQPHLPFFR

CCN(CC)CCNC(=O)c1c(C)[nH]c(/C=C2\C(=O)Nc3ccc(F)cc32)c1C gave an inhibition of 31% (enzyme activity; inhibitor; 10 µM).
The remaining binding of F[C@@H]1CCN(c2nccc(-c3cnn4ncccc34)n2)C1 is reported as 100% (binding; 1 µM).
The remaining activity of O=C(Nc1cnn(-c2csc(C(=O)NC3COC3)c2)c1)Nc1c(F)cccc1Cl is reported as 135% (enzyme activity; inhibitor; 5 µM).
Nc1ncnc2occ(-c3ccc(NC(=O)Nc4cc(C(F)(F)F)ccc4F)cc3)c12 gave a remaining signal of 2.9% (cell-free assay; inhibitor; 20 µM).
The remaining binding of N[C@@H]1CCN(c2nccc(-c3cnn4ncccc34)n2)C1 is reported as 100% (binding; 1 µM).
The inhibition of CNC(=O)c1cc(Oc2ccc(NC(=O)Nc3ccc(Cl)c(C(F)(F)F)c3)cc2)ccn1 is reported as 40% (enzyme activity; inhibitor; 10 µM).
Cc1sc(C(=O)NC2COC2)cc1-n1cc(NC(=O)Nc2c(F)cccc2Cl)cn1 has a remaining activity of 120% (enzyme activity; inhibitor; 10 µM).
With Cc1cc(NC(=O)c2cccc(S(F)(F)(F)(F)F)c2)cc(-n2ccn3nc(-c4cccnc4)cc23)c1 the remaining binding was 89.7% (cell-free assay; competition with immobilised ligand; 1 µM).
CC(C)(C)c1nc2c(s1)c1nc(N)ncc1c1ccc(NS(=O)(=O)c3c(F)cccc3F)c(F)c12 gave a remaining activity of 83% (enzyme activity; inhibitor; radiometric; 1 µM).
The remaining binding of C[C@H](NC(=O)c1cnc2n1[C@](C)(Cc1ccc(C#N)cc1)C(=O)N2c1cc(Cl)c(F)c(Cl)c1)C(=O)NC1(c2ccccn2)CC1 is reported as 100% (cell-free assay; competition with immobilised ligand; 1 µM).
CC(C)(C)c1nc(-c2cccc(NS(=O)(=O)c3c(F)cccc3F)c2F)c(-c2ccnc(N)n2)s1 gave a remaining activity of 78% (enzyme activity; inhibitor; radiometric; 1 µM).
Cc1ccc(C(=O)Nc2ccc(CN3CCN(C)CC3)c(C(F)(F)F)c2)cc1C#Cc1cnc2cccnn12 gave a remaining activity of 75% (enzyme activity; inhibitor; 23.5 nM).
